# “And” between values parts separate entries of the source, which are not always exact repeats. Equal entries are not always repeated.
# How the values were obtained:
# U2OS = assay: Multiplex assay against U2OS; assay type: toxicity, cell-based; details: human, number of replicates 2
# Outline: (§1)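 Phenotypes for tubulin, mitochondrial mass and membrane permeability are expressed as per cents of healthy-nucleus cells. Cells were stained live at seeding with Hoechst33342, BioTracker Green Microtubule Cytoskeleton Dye, MitoTracker Red and Annexin V Alexa Fluor 680, then imaged after compound addition on a CQ1 microscope at 37°C and 5% CO2. Machine-learning gating in CellPathfinder separated Hoechst high-intensity objects from normal cells, divided normal cells by nuclear state (healthy, pyknosed, fragmented) and divided pyknosed cells into mitotic or apoptotic.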
# HEK-293T = assay: Multiplex assay against HEK293T; assay type: toxicity, cell-based; details: human, number of replicates 2; outline: as §1
# [1] = 24 h, 10 µM, compound concentration 10 uM
# [2] = 48 h, 1 µM, compound concentration 1 uM
# [3] = 48 h, 10 µM, compound concentration 10 uM
# [4] = 12 h, 1 µM, compound concentration 1 uM
# [5] = 12 h, 10 µM, compound concentration 10 uM
# [6] = 24 h, 1 µM, compound concentration 1 uM
smiles,measurement,setting,value
COc1cc2nc(-c3cc(F)ccc3O)nc(N[C@@H]3CNC[C@H]3C(C)(C)O)c2cc1OC.Cl.Cl,Population Fragmented Nuclei (%),U2OS; [1],14% and 22%
same,Population Healthy Nuclei (%),U2OS; [1],3% and 0%
same,Population Hoechst High Intensity Objects (%),U2OS; [1],2% and 0%
same,Population Mitotic Cells (%),U2OS; [1],8% and 9%
same,Population Normal (%),U2OS; [1],97% and 100%
same,Population Pyknosed Nuclei (%),U2OS; [1],82% and 77%
same,Population Apoptotic (%),U2OS; [2],84% and 94%
same,Population Fragmented Nuclei (%),U2OS; [2],17% and 6%
same,Population Healthy Nuclei (%),U2OS; [2],52% and 77%
same,Population Hoechst High Intensity Objects (%),U2OS; [2],0%
same,Population Membrane Permeable-Phenotype (%),U2OS; [2],12% and 9%
same,Population Mitochondria Different-Phenotype (%),U2OS; [2],27% and 34%
same,Population Mitotic Cells (%),U2OS; [2],15% and 5%
same,Population Normal (%),U2OS; [2],100%
same,Population Pyknosed Nuclei (%),U2OS; [2],30% and 15%
same,Population Tubulin-Different-Phenotype (%),U2OS; [2],24% and 34%
same,Population Apoptotic (%),U2OS; [3],96% and 89%
same,Population Fragmented Nuclei (%),U2OS; [3],10% and 19%
same,Population Healthy Nuclei (%),U2OS; [3],3% and 4%
same,Population Hoechst High Intensity Objects (%),U2OS; [3],0%
same,Population Membrane Permeable-Phenotype (%),U2OS; [3],100% and 85%
same,Population Mitochondria Different-Phenotype (%),U2OS; [3],100% and 71%
same,Population Mitotic Cells (%),U2OS; [3],4% and 10%
same,Population Normal (%),U2OS; [3],100% and 99%
same,Population Pyknosed Nuclei (%),U2OS; [3],86% and 76%
same,Population Tubulin-Different-Phenotype (%),U2OS; [3],100% and 85%
same,Population Apoptotic (%),HEK-293T; [4],40% and 65%
same,Population Fragmented Nuclei (%),HEK-293T; [4],4% and 3%
same,Population Healthy Nuclei (%),HEK-293T; [4],86% and 83%
same,Population Hoechst High Intensity Objects (%),HEK-293T; [4],6% and 5%
same,Population Membrane Permeable-Phenotype (%),HEK-293T; [4],4% and 3%
same,Population Mitochondria Different-Phenotype (%),HEK-293T; [4],24% and 25%
same,Population Mitotic Cells (%),HEK-293T; [4],59% and 34%
same,Population Normal (%),HEK-293T; [4],93% and 94%
same,Population Pyknosed Nuclei (%),HEK-293T; [4],9% and 13%
same,Population Tubulin-Different-Phenotype (%),HEK-293T; [4],78%
same,Total Cell Count,HEK-293T; [4],681 and 543
same,Population Apoptotic (%),HEK-293T; [5],78% and 80%
same,Population Fragmented Nuclei (%),HEK-293T; [5],2%
same,Population Healthy Nuclei (%),HEK-293T; [5],62% and 61%
same,Population Hoechst High Intensity Objects (%),HEK-293T; [5],7% and 8%
same,Population Membrane Permeable-Phenotype (%),HEK-293T; [5],4% and 2%
same,Population Mitochondria Different-Phenotype (%),HEK-293T; [5],82% and 75%
same,Population Mitotic Cells (%),HEK-293T; [5],21% and 19%
same,Population Normal (%),HEK-293T; [5],92% and 91%
same,Population Pyknosed Nuclei (%),HEK-293T; [5],35%
same,Population Tubulin-Different-Phenotype (%),HEK-293T; [5],97%
same,Total Cell Count,HEK-293T; [5],476 and 483
same,Population Apoptotic (%),HEK-293T; [6],47% and 69%
same,Population Fragmented Nuclei (%),HEK-293T; [6],6%
same,Population Healthy Nuclei (%),HEK-293T; [6],85% and 84%
same,Population Hoechst High Intensity Objects (%),HEK-293T; [6],8% and 9%
same,Population Membrane Permeable-Phenotype (%),HEK-293T; [6],3%
same,Population Mitochondria Different-Phenotype (%),HEK-293T; [6],12% and 17%
same,Population Mitotic Cells (%),HEK-293T; [6],52% and 30%
same,Population Normal (%),HEK-293T; [6],91% and 90%
same,Population Pyknosed Nuclei (%),HEK-293T; [6],7% and 8%
same,Population Tubulin-Different-Phenotype (%),HEK-293T; [6],63% and 68%
same,Total Cell Count,HEK-293T; [6],1032 and 692
same,Population Apoptotic (%),HEK-293T; [1],87% and 80%
same,Population Fragmented Nuclei (%),HEK-293T; [1],4% and 2%
same,Population Healthy Nuclei (%),HEK-293T; [1],50% and 51%
same,Population Hoechst High Intensity Objects (%),HEK-293T; [1],20% and 25%
same,Population Membrane Permeable-Phenotype (%),HEK-293T; [1],6% and 4%
same,Population Mitochondria Different-Phenotype (%),HEK-293T; [1],65% and 68%
same,Population Mitotic Cells (%),HEK-293T; [1],12% and 20%
same,Population Normal (%),HEK-293T; [1],79% and 74%
same,Population Pyknosed Nuclei (%),HEK-293T; [1],45%
same,Population Tubulin-Different-Phenotype (%),HEK-293T; [1],84% and 89%
same,Total Cell Count,HEK-293T; [1],441 and 428
same,Population Apoptotic (%),HEK-293T; [2],22% and 35%
same,Population Fragmented Nuclei (%),HEK-293T; [2],14% and 7%
same,Population Healthy Nuclei (%),HEK-293T; [2],82% and 88%
same,Population Hoechst High Intensity Objects (%),HEK-293T; [2],9% and 11%
same,Population Membrane Permeable-Phenotype (%),HEK-293T; [2],3% and 1%
same,Population Mitochondria Different-Phenotype (%),HEK-293T; [2],1% and 3%
same,Population Mitotic Cells (%),HEK-293T; [2],77% and 64%
same,Population Normal (%),HEK-293T; [2],90% and 88%
same,Population Pyknosed Nuclei (%),HEK-293T; [2],3% and 4%
same,Population Tubulin-Different-Phenotype (%),HEK-293T; [2],26% and 35%
same,Total Cell Count,HEK-293T; [2],2589 and 1346
same,Population Apoptotic (%),HEK-293T; [3],85% and 77%
same,Population Fragmented Nuclei (%),HEK-293T; [3],4% and 3%
same,Population Healthy Nuclei (%),HEK-293T; [3],32% and 30%
same,Population Hoechst High Intensity Objects (%),HEK-293T; [3],21% and 24%
same,Population Membrane Permeable-Phenotype (%),HEK-293T; [3],6% and 5%
same,Population Mitochondria Different-Phenotype (%),HEK-293T; [3],58%
same,Population Mitotic Cells (%),HEK-293T; [3],14% and 22%
same,Population Normal (%),HEK-293T; [3],78% and 75%
same,Population Pyknosed Nuclei (%),HEK-293T; [3],62% and 66%
same,Population Tubulin-Different-Phenotype (%),HEK-293T; [3],82% and 81%
same,Total Cell Count,HEK-293T; [3],411 and 392

# Source: ChEMBL document CHEMBL5303300, “EUbOPEN Chemogenomics Library - Multiplex” (2023)
